According to ChEMBL document CHEMBL1138113, “The design and synthesis of YC-1 analogues as probes for soluble guanylate cyclase” (Bioorg Med Chem Lett, 2006):

Experiments:
Format in all cases: functional
[1] = molecular target: Soluble guanylate cyclase (Homo sapiens, UniProt O75343+P33402+Q02108+Q02153); experiment: Effect on YC-1 mediated activation of sGC in presence of carbon monoxide
In short: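 Purified sGC from a baculovirus/Sf9 expression system, measured with CO by end-point assay in 4% v/v DMSO across a range of YC-1 concentrations, with and without a fixed level of the test compound. Assays ran 2 min in triplicate, and errors are mean + range/2. EC50 came from a four-parameter logistic fit.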

[2] = molecular target: T1, Soluble guanylate cyclase (Homo sapiens) (UniProt Q02153+O75343+P33402+Q02108); experiment: Ratio of activation of sGC by compound over that of control, in absence of carbon monooxide (basal activity 33+/-3 nmol/min/mg)
[3] = molecular target: T1, Soluble guanylate cyclase (Homo sapiens); experiment: Ratio of activation of sGC by compound over that of control, in presence of carbon monooxide (basal activity 33+/-3 nmol/min/mg in absence of CO)

Chain of Soluble guanylate cyclase (Q02153 whole entry): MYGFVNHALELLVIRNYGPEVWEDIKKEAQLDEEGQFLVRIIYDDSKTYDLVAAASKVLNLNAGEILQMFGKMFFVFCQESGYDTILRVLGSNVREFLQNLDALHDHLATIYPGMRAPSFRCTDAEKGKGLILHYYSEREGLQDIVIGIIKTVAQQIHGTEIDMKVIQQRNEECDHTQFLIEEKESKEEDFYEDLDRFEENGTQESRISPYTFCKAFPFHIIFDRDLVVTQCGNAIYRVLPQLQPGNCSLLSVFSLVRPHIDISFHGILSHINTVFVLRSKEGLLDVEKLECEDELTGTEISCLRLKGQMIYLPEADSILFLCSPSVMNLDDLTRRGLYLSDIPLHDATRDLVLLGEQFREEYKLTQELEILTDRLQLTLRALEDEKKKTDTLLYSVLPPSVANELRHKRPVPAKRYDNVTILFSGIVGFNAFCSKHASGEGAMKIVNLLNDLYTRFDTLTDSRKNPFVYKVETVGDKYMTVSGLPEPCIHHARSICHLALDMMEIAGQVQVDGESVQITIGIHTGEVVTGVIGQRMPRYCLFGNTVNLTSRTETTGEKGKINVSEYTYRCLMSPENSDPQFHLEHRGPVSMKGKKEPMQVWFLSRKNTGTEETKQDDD
Chain of Soluble guanylate cyclase (O75343 whole entry): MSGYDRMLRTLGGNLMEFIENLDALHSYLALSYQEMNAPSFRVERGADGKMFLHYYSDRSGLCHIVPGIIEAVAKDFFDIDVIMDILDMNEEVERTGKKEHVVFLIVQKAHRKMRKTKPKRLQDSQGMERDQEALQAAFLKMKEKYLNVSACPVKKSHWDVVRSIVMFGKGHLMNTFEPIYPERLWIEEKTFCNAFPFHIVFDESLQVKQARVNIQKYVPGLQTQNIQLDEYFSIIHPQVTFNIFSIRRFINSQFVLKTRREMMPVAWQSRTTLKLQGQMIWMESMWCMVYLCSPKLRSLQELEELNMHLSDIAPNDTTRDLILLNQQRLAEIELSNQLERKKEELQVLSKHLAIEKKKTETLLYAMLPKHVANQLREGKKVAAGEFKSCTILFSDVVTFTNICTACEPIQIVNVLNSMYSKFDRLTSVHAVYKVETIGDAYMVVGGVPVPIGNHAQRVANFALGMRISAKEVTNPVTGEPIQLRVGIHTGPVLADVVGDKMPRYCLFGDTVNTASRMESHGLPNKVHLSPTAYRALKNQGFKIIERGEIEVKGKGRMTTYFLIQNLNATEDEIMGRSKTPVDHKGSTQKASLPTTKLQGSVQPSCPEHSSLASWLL
Chain of Soluble guanylate cyclase (P33402 whole entry): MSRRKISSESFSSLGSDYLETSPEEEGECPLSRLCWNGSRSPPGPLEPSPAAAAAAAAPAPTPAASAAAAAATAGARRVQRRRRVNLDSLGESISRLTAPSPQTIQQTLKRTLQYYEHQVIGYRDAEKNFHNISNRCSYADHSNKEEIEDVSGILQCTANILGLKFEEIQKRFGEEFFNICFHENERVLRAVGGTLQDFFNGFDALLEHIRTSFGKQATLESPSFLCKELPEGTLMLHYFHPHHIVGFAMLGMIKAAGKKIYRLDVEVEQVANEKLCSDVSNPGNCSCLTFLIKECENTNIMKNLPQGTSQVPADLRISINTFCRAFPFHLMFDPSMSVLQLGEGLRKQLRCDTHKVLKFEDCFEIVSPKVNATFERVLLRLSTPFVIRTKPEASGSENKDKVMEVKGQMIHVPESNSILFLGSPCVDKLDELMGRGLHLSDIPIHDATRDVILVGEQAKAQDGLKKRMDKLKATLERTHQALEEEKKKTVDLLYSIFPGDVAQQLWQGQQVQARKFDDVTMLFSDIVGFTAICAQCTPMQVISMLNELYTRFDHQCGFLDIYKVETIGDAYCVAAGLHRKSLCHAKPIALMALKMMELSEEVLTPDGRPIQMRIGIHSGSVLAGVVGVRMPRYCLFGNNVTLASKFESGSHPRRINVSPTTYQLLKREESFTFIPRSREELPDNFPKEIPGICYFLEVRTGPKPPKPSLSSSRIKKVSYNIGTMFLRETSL
Chain of Soluble guanylate cyclase (Q02108 whole entry): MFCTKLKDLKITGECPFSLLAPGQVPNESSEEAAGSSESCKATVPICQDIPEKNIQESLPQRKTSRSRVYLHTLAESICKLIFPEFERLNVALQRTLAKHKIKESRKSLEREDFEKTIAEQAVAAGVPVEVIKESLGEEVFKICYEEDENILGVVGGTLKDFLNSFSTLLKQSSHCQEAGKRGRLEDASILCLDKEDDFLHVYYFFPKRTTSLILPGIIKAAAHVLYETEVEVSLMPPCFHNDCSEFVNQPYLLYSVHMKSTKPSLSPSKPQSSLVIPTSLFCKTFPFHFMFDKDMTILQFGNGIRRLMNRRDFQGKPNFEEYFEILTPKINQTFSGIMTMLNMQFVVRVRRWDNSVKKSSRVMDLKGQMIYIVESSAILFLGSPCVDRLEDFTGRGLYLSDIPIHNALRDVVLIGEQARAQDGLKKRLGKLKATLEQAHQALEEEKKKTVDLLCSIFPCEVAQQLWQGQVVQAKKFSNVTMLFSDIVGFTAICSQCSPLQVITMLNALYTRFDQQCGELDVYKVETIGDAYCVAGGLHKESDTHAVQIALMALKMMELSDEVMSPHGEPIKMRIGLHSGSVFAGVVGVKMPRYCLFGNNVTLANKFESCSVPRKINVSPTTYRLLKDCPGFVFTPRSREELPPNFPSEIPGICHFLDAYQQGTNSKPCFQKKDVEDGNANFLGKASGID

| Structure (SMILES) | EC50 [1] | Activity [2] | Activity [3] |
| --- | --- | --- | --- |
| [N-]=[N+]=Nc1ccc2c(-c3ccc(CO)o3)nn(Cc3ccccc3)c2c1 | 21.9 µM | 3.4 | 29 |
| [N-]=[N+]=Nc1ccc2c(c1)c(-c1ccc(CO)o1)nn2Cc1ccccc1 |  | 1.7 | 4.4 |
| [N-]=[N+]=Nc1ccc(Cn2nc(-c3ccc(CO)o3)c3ccccc32)cc1 |  | 4.7 | 20.3 |
| OCc1ccc(-c2nn(Cc3ccccc3)c3ccccc23)o1 |  | 9.2 | 139 |
| [N-]=[N+]=Nc1cccc(Cn2nc(-c3ccc(CO)o3)c3ccccc32)c1 |  | 2 | 7.1 |
